From ChEMBL document CHEMBL1275429, “Pharmacodynamic characterization of ceftobiprole in experimental pneumonia caused by phenotypically diverse Staphylococcus aureus strains” (Antimicrob Agents Chemother, 2008)
Converted amounts (≈) assume the structure as drawn.

Tests used:
[1] = fT>MIC required for 80% inhibition of community acquired methicillin-resistant Staphylococcus aureus 146 infection in neutropenic BALB/cAnNCr mouse; type: functional
In short: (§1)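 Same neutropenic murine pneumonia model, with 24-h lung log10 CFU change (5 mice per group; 1–25 mg/kg s.c., 1–5 times daily). […] ED50, ED80 and stasis exposures were taken from a sigmoid Emax fit for each isolate.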

Staphylococcus aureus [2] = assay: Antimicrobial activity against hospital acquired methicillin-resistant Staphylococcus aureus 56 by broth microdilution method; type: functional
In short: (§2)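 Broth microdilution run in triplicate following CLSI guidelines. Isolates were stored at –80°C in double-strength skim milk and subcultured twice on Trypticase soy agar with 5% sheep blood before testing.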

[3] = fT>MIC required for 50% inhibition of community acquired Staphylococcus aureus 147 infection in neutropenic BALB/cAnNCr mouse; type: functional
Mus musculus [4] = assay: Volume of distribution in neutropenic BALB/cAnNCr mouse infected with Staphylococcus aureus at 2.5 mg/kg, sc administered as single dose after 6 hrs of infection; type: ADME, organism-based; set-up: dose 2.5 mg/kg, route subcutaneous; details: in vivo
In short: (§3)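 Female BALB/cAnNCr mice (7-9 weeks, 15-22 g) made neutropenic with cyclophosphamide, 250 mg/kg i.p. on day -4 and 100 mg/kg i.p. on day -1. Infected by oral aspiration of HA-MRSA 56 (10^7 CFU/ml in 3% mucin/saline). Single s.c. dose in sterile water given 6 h post-challenge. Plasma (EDTA, citric acid-stabilized) taken at 0.25-4 h, six mice per time point. Assayed by validated HPLC (LOQ 0.01 µg/ml); one-compartment analysis.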

[5] = Tmax in neutropenic BALB/cAnNCr mouse infected with Staphylococcus aureus at 1 mg/kg, sc administered as single dose after 6 hrs of infection; type: ADME, organism-based; set-up: dose 1 mg/kg, route subcutaneous; details: in vivo
In short: (§4)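 Neutropenic female mice (cyclophosphamide i.p. 250 mg/kg day −4, 100 mg/kg day −1) with HA-MRSA 56 pneumonia (oral inoculum, 10^7 CFU/ml in 3% mucin). Single s.c. dose in sterile water. Plasma by intracardiac puncture at 0.25–4 h, six mice per time point, stabilized with citric acid. Assayed by validated HPLC (LOQ 0.01 µg/ml). Parameters from one-compartment analysis.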

[6] = fT>MIC required for 80% inhibition of methicillin-susceptible Staphylococcus aureus […] infection in neutropenic BALB/cAnNCr mouse; type: functional
Mus musculus [7] = assay: Volume of distribution in neutropenic BALB/cAnNCr mouse infected with Staphylococcus aureus at 25 mg/kg, sc administered as single dose after 6 hrs of infection; type: ADME, organism-based; set-up: dose 25 mg/kg, route subcutaneous; details: in vivo; in short: as §4
[8] = Elimination half life in neutropenic BALB/cAnNCr mouse infected with Staphylococcus aureus at 25 mg/kg, sc administered as single dose after 6 hrs of infection; type: ADME, organism-based; set-up: dose 25 mg/kg, route subcutaneous; details: in vivo; in short: as §4
[9] = fT>MIC required for stasis inhibition of community acquired methicillin-resistant Staphylococcus aureus 144 infection in neutropenic BALB/cAnNCr mouse; type: functional; in short: as §1
Staphylococcus aureus [10] = assay: Antimicrobial activity against hospital acquired methicillin-resistant Staphylococcus aureus 152 by broth microdilution method; type: functional; in short: as §2
[11] = Cmax in neutropenic BALB/cAnNCr mouse infected with Staphylococcus aureus at 2.5 mg/kg, sc administered as single dose after 6 hrs of infection; type: ADME, organism-based; set-up: dose 2.5 mg/kg, route subcutaneous; details: in vivo; in short: as §3
[12] = fT>MIC required for stasis inhibition of hospital acquired methicillin-resistant Staphylococcus aureus 149 infection in neutropenic BALB/cAnNCr mouse; type: functional; in short: as §1
Staphylococcus aureus [13] = assay: Antimicrobial activity against hospital acquired methicillin-resistant Staphylococcus aureus 149 infected in BALB/cAnNCr mouse assessed as decrease in bacterial density in lungs at 1 to 25 mg/kg, sc administered as 1 to 5 times/day after 24 hrs […] relative to control; type: functional; details: route subcutaneous
In short: (§5)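 Female BALB/cAnNCr mice (7–9 weeks) were made neutropenic with cyclophosphamide i.p. at 250 mg/kg on day −4 and 100 mg/kg on day −1. Under isoflurane, mice received an oral inoculum in 3% mucin/saline, with nostrils blocked until aspiration. Drug (1–25 mg/kg s.c., once to five times daily, water vehicle) or sham started 6 h post-inoculation. Lungs were harvested at 24 h, homogenized and plated on blood and Columbia agar at 35°C. Mean log10 CFU/ml was compared with the 0-h untreated baseline; 5 mice per group.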

[14] = Cmax in neutropenic BALB/cAnNCr mouse infected with Staphylococcus aureus at 25 mg/kg, sc administered as single dose after 6 hrs of infection; type: ADME, organism-based; set-up: dose 25 mg/kg, route subcutaneous; details: in vivo; in short: as §4
[15] = fT>MIC required for 50% inhibition of community acquired Staphylococcus aureus 144 infection in neutropenic BALB/cAnNCr mouse; type: functional; in short: as §1
[16] = fT>MIC required for 50% inhibition of hospital acquired Staphylococcus aureus 149 infection in neutropenic BALB/cAnNCr mouse; type: functional
[17] = Elimination half life in neutropenic BALB/cAnNCr mouse infected with Staphylococcus aureus at 1 mg/kg, sc administered as single dose after 6 hrs of infection; type: ADME, organism-based; set-up: dose 1 mg/kg, route subcutaneous; details: in vivo; in short: as §4
[18] = fAUC/MIC required for 50% inhibition of Staphylococcus aureus infection in neutropenic BALB/cAnNCr mouse; type: functional
Staphylococcus aureus [19] = assay: Antimicrobial activity against community acquired methicillin-resistant Staphylococcus aureus 147 by broth microdilution method; type: functional; in short: as §2
Staphylococcus aureus [20] = assay: Antimicrobial activity against community acquired methicillin-resistant Staphylococcus aureus 146 infected in BALB/cAnNCr mouse assessed as decrease in bacterial density in lungs at 1 to 25 mg/kg, sc administered as 1 to 5 times/day after 24 hrs […] relative to control; type: functional; details: route subcutaneous; in short: as §5
[21] = fT>MIC required for 50% inhibition of community acquired Staphylococcus aureus 146 infection in neutropenic BALB/cAnNCr mouse; type: functional
[22] = AUC (0 to infinity) in neutropenic BALB/cAnNCr mouse infected with Staphylococcus aureus at 2.5 mg/kg, sc administered as single dose after 6 hrs of infection; type: ADME, organism-based; set-up: time infinity, dose 2.5 mg/kg, route subcutaneous; details: plasma; in short: as §3
[23] = AUC (0 to infinity) in neutropenic BALB/cAnNCr mouse infected with Staphylococcus aureus at 25 mg/kg, sc administered as single dose after 6 hrs of infection; type: ADME, organism-based; set-up: time infinity, dose 25 mg/kg, route subcutaneous; details: plasma; in short: as §4
[24] = fT>MIC required for 80% inhibition of hospital acquired methicillin-resistant Staphylococcus aureus 56 infection in neutropenic BALB/cAnNCr mouse; type: functional; in short: as §1
Staphylococcus aureus [25] = assay: Antimicrobial activity against hospital acquired methicillin-resistant Staphylococcus aureus 152 infected in BALB/cAnNCr mouse assessed as decrease in bacterial density in lungs at 1 to 25 mg/kg, sc administered as 1 to 5 times/day after 24 hrs […] relative to control; type: functional; details: route subcutaneous; in short: as §5
[26] = Tmax in neutropenic BALB/cAnNCr mouse infected with Staphylococcus aureus at 2.5 mg/kg, sc administered as single dose after 6 hrs of infection; type: ADME, organism-based; set-up: dose 2.5 mg/kg, route subcutaneous; details: in vivo; in short: as §3
[27] = fT>MIC required for stasis inhibition of hospital acquired methicillin-resistant Staphylococcus aureus 152 infection in neutropenic BALB/cAnNCr mouse; type: functional; in short: as §1
Staphylococcus aureus [28] = assay: Antimicrobial activity against methicillin-susceptible Staphylococcus aureus ATCC 25923 by broth microdilution method; type: functional; in short: as §2
[29] = fT>MIC required for stasis inhibition of methicillin-susceptible Staphylococcus aureus 25923 infection in neutropenic BALB/cAnNCr mouse; type: functional

Nc1nc(/C(=N/O)C(=O)N[C@@H]2C(=O)N3C(C(=O)O)=C(/C=C4\CCN([C@@H]5CCNC5)C4=O)CS[C@H]23)ns1 [CEFTOBIPROLE]
fT>MIC [1]: 6%
MIC (Staphylococcus aureus [2]): 1 µg/mL (≈ 1.87 µM)
fT>MIC [3]: 17.1%
Vd (Mus musculus [4]): 0.63 L/kg
Tmax [5]: 28.8 min
fT>MIC [6]: 19.5%
Vd (Mus musculus [7]): 0.41 L/kg
half-life [8]: 24 min
fT>MIC [9]: 13.6%
MIC (Staphylococcus aureus [10]): 0.5 µg/mL (≈ 0.935 µM)
Cmax [11]: 2910 ng/mL
fT>MIC [12]: 6.6%
log10cfu (Staphylococcus aureus [13]): 4.1
Cmax [14]: 38600 ng/mL
fT>MIC [15]: 13.8%
fT>MIC [16]: 8.6%
half-life [17]: 15 min
fAUC/MIC [18]: 3
MIC (Staphylococcus aureus [19]): 1 µg/mL (≈ 1.87 µM)
log10cfu (Staphylococcus aureus [20]): 3.6
fT>MIC [21]: 5.5%
AUC(0-inf) [22]: 2570 ng·h/mL
AUC(0-inf) [23]: 35200 ng·h/mL
fT>MIC [24]: 15.5%
log10cfu (Staphylococcus aureus [25]): 3.8
Tmax [26]: 24.6 min
fT>MIC [27]: 13.4%
MIC (Staphylococcus aureus [28]): 0.25 µg/mL (≈ 0.468 µM)
fT>MIC [29]: 7.6%
